Active and inactive are the calls of the source. The calls are words filed in the database; no cut-off is given here.

In assay [1] the target is Histone H3.2 (Homo sapiens) (UniProt Q71DI3). Description: Binding affinity to HIST2H3A in human NCI-H23 cells at 1 uM by mass spectrometry based pull down assay. In kind it is cell-based.
The target of assay [2] is Opioid growth factor receptor (Homo sapiens) (UniProt Q9NZT2). Description: Binding affinity to OGFR in human NCI-H358 cells at 1 uM by mass spectrometry based pull down assay. Format: cell-based.
For assay [3], the target named is Testis-expressed protein 264 (Homo sapiens) (UniProt Q9Y6I9). Description: Binding affinity to TEX264 in human NCI-H23 cells at 1 uM by mass spectrometry based pull down assay. In kind it is cell-based.
The target in assay [4] is Glutamate--cysteine ligase catalytic subunit (Homo sapiens) (UniProt P48506). The assay can be described thus: Binding affinity to GCLC in human NCI-H358 cells at 1 uM by mass spectrometry based pull down assay. Format: cell-based.
In assay [5] the target is T1, 80S Ribosome (Homo sapiens) (UniProt P08865+P42677+P62753+P15880+P23396+P61247+P62701+P22090+P46782+P62081+P62241+P46781+P46783+P62280+P25398+P62277+P62263+P62841+P62244+P62249+P08708+P62269+P39019+P60866+P63220+P62266+P62847+P62851+P62854+P62979+P62857+P62273+P62861+P39023+P36578+P46777+Q02878+P18124+P62424+P62917+P32969+P27635+P62906+P62913+P30050+P26373+P40429+P50914+P61313+P18621+Q07020+Q02543+P84098+P46778+P35268+P62829+P62750+P83731+P61254+P61353+P46776+P46779+P47914+P62888+P62899+P62910+P49207+P42766+P18077+Q9Y3U8+P83881+P61927+P61513+P63173+P62891+P62945+P05388+P05386). The assay can be described thus: Binding affinity to RPL9 in human NCI-H358 cells at 1 uM by mass spectrometry based pull down assay. In kind it is cell-based.

The target in assay [6] is T2, Aurora kinase A (Homo sapiens) (UniProt O14965).
T2 sequence (whole entry): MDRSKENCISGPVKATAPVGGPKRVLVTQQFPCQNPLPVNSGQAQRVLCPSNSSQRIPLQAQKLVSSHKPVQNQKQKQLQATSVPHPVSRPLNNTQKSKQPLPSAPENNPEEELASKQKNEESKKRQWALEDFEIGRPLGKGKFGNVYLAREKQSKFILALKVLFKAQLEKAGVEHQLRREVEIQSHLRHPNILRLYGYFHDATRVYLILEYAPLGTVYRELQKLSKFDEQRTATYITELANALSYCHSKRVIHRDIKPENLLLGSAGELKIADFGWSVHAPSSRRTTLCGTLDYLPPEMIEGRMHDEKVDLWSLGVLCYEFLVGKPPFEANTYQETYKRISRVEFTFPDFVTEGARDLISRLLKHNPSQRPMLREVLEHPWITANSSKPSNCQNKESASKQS
Description: Binding affinity to AURKA in human NCI-H23 cells at 1 uM by mass spectrometry based pull down assay. Format: cell-based.

In assay [7] the target is Protein disulfide-isomerase A3 (Homo sapiens) (UniProt P30101). The assay can be described thus: Binding affinity to PDIA3 in human NCI-H358 cells at 1 uM by mass spectrometry based pull down assay. Format: cell-based.
The target in assay [8] is A-kinase anchor protein 12 (Homo sapiens) (UniProt Q02952). Description: Binding affinity to AKAP12 in human NCI-H23 cells at 1 uM by mass spectrometry based pull down assay. In kind it is cell-based. An outline of the steps: (§1)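 NCI-H23 or NCI-H358 cells were grown and lysed. Lysates were incubated overnight at 4 °C with 1 μM biotinylated covalent probe or DMSO, then pulled down on streptavidin beads. Proteins were run on polyacrylamide gels and stained with Coomassie. Bands were excised, digested and identified by mass spectrometry.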

Assay [9] addresses Constitutive coactivator of PPAR-gamma-like protein 1 (Homo sapiens) (UniProt Q9NZB2). Description: Binding affinity to FAM120A in human NCI-H358 cells at 1 uM by mass spectrometry based pull down assay. Format: cell-based.
Assay [10] has as its target Probable ATP-dependent RNA helicase DDX5 (Homo sapiens) (UniProt P17844). Description: Binding affinity to DDX5 in human NCI-H23 cells at 1 uM by mass spectrometry based pull down assay. In kind it is cell-based.
Assay [11] deals with T1, 80S Ribosome (Homo sapiens). Description: Binding affinity to RPL35A in human NCI-H23 cells at 1 uM by mass spectrometry based pull down assay. In kind it is cell-based.
The target of assay [12] is Cyclin-G-associated kinase (Homo sapiens) (UniProt O14976). Description: Binding affinity to GAK in human NCI-H358 cells at 1 uM by mass spectrometry based pull down assay. In kind it is cell-based.
For assay [13], the target named is Ribosomal protein S6 kinase alpha-3 (Homo sapiens) (UniProt P51812). Description: Binding affinity to RPS6KA3 in human NCI-H23 cells at 1 uM by mass spectrometry based pull down assay. In kind it is cell-based.
Assay [14] deals with F-actin-capping protein subunit beta (Homo sapiens) (UniProt P47756). The assay can be described thus: Binding affinity to CAPZB in human NCI-H23 cells at 1 uM by mass spectrometry based pull down assay. Format: cell-based.
Assay [15] concerns the target Actin-related protein 2 (Homo sapiens) (UniProt P61160). Description: Binding affinity to ACTR2 in human NCI-H23 cells at 1 uM by mass spectrometry based pull down assay. In kind it is cell-based. An outline of the steps: as §1
Assay [16] addresses Phosphatidylinositol 3-kinase catalytic subunit type 3 (Homo sapiens) (UniProt Q8NEB9). Description: Binding affinity to PIK3C3 in human NCI-H358 cells at 1 uM by mass spectrometry based pull down assay. In kind it is cell-based.
Assay [17] concerns the target Ubiquitin-associated protein 2-like (Homo sapiens) (UniProt Q14157). Description: Binding affinity to UBAP2L in human NCI-H358 cells at 1 uM by mass spectrometry based pull down assay. Format: cell-based.
The target in assay [18] is Peripheral plasma membrane protein CASK (Homo sapiens) (UniProt O14936). The assay can be described thus: Inhibition of CASK in human SKCO1 cells at 1 uM after 4 hrs using biotin labeled ETGQQFAVKIVDVAK probe by mass-spectrometric analysis relative to control. Format: cell-based.
The target in assay [19] is T3, Dual specificity mitogen-activated protein kinase kinase 3 (Homo sapiens) (UniProt P46734).
T3 sequence (whole entry): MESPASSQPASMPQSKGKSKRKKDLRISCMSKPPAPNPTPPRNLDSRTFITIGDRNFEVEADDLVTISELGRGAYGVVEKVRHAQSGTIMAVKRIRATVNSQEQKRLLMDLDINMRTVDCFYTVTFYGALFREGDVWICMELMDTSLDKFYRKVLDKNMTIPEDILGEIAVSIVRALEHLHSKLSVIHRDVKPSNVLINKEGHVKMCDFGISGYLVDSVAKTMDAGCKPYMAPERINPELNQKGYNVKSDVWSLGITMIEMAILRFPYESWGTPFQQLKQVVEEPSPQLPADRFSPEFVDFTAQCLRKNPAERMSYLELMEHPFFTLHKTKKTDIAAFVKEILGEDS
The assay can be described thus: Inhibition of full length human MEK3 (1 to 318 residues) expressed in mammalian expression system assessed as enzyme activity at 10 uM by KINOMEScan assay relative to control. The arrangement: scale not given: the % may be the effect or the level left. Summed up:
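In vitro ATP-site competition binding assay (KinomeScan) across a panel of 456 kinases. Compound was tested at 1 and 10 μM. The read-out is the binding inhibition score relative to control.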

Chain of Peripheral plasma membrane protein CASK (Homo sapiens) (O14936 whole entry): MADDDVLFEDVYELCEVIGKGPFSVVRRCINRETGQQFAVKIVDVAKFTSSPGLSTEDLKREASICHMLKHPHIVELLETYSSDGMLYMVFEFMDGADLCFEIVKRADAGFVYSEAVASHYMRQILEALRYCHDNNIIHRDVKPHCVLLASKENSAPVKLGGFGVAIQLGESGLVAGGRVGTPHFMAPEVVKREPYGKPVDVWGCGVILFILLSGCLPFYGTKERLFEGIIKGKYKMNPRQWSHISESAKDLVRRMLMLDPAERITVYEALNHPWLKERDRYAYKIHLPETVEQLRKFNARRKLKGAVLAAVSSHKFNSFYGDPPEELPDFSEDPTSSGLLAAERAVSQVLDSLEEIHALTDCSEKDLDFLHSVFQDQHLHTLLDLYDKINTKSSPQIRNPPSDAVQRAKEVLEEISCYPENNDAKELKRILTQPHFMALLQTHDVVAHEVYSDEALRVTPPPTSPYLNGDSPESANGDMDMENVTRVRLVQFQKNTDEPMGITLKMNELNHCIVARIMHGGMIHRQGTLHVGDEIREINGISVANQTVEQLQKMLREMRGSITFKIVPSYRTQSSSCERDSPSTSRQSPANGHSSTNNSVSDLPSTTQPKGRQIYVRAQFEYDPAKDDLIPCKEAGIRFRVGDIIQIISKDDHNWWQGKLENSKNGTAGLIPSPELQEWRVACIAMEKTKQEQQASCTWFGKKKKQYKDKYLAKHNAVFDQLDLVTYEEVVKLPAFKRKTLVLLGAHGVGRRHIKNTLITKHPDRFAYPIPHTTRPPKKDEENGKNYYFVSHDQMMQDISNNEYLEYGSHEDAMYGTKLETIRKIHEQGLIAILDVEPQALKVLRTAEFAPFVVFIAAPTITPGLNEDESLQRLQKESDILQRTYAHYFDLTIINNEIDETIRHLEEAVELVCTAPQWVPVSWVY
Chain of A-kinase anchor protein 12 (Homo sapiens) (Q02952 whole entry): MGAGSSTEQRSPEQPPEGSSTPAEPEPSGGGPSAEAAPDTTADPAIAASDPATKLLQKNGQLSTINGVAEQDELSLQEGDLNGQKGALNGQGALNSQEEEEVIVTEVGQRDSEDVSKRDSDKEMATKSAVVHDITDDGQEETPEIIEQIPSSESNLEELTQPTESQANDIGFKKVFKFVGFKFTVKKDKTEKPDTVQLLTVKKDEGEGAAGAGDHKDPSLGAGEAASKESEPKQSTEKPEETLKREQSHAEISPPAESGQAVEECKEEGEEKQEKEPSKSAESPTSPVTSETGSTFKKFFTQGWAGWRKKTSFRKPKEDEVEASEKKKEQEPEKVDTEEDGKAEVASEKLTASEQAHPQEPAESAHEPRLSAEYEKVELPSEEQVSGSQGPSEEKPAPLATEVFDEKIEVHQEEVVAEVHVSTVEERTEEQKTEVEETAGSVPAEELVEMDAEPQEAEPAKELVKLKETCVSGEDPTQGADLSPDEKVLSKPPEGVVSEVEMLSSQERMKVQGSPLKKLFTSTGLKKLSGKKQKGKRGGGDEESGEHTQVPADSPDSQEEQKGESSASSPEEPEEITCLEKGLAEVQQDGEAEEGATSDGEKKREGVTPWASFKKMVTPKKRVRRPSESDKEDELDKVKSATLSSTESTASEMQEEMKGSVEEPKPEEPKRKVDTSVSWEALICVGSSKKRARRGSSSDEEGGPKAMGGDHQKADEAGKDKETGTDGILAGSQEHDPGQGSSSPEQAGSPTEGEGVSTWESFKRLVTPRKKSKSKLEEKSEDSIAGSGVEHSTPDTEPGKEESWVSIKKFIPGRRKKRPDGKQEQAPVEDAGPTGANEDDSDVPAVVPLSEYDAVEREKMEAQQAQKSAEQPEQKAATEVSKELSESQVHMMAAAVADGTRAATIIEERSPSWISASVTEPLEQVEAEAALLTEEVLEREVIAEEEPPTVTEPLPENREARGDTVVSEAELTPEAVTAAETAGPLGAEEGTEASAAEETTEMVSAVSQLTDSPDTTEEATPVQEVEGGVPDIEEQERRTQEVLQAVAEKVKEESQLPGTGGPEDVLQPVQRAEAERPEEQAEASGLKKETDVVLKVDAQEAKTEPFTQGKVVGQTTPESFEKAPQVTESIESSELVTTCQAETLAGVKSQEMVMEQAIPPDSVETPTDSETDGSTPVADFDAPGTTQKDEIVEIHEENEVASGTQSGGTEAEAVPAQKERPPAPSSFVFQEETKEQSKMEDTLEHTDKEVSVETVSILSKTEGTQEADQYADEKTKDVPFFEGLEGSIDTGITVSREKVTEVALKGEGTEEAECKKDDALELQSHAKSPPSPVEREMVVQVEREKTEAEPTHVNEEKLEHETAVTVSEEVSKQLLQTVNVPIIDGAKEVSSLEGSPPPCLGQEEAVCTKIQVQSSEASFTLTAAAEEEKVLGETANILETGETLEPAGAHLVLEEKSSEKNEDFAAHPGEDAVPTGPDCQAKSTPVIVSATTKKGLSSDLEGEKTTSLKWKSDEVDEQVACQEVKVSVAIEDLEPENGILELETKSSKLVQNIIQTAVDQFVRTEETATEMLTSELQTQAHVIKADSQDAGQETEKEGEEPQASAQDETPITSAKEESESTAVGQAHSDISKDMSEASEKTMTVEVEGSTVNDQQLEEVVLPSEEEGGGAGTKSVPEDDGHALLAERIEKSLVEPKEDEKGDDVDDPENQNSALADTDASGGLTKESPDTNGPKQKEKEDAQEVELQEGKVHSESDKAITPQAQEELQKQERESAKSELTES
Chain of Cyclin-G-associated kinase (Homo sapiens) (O14976 whole entry): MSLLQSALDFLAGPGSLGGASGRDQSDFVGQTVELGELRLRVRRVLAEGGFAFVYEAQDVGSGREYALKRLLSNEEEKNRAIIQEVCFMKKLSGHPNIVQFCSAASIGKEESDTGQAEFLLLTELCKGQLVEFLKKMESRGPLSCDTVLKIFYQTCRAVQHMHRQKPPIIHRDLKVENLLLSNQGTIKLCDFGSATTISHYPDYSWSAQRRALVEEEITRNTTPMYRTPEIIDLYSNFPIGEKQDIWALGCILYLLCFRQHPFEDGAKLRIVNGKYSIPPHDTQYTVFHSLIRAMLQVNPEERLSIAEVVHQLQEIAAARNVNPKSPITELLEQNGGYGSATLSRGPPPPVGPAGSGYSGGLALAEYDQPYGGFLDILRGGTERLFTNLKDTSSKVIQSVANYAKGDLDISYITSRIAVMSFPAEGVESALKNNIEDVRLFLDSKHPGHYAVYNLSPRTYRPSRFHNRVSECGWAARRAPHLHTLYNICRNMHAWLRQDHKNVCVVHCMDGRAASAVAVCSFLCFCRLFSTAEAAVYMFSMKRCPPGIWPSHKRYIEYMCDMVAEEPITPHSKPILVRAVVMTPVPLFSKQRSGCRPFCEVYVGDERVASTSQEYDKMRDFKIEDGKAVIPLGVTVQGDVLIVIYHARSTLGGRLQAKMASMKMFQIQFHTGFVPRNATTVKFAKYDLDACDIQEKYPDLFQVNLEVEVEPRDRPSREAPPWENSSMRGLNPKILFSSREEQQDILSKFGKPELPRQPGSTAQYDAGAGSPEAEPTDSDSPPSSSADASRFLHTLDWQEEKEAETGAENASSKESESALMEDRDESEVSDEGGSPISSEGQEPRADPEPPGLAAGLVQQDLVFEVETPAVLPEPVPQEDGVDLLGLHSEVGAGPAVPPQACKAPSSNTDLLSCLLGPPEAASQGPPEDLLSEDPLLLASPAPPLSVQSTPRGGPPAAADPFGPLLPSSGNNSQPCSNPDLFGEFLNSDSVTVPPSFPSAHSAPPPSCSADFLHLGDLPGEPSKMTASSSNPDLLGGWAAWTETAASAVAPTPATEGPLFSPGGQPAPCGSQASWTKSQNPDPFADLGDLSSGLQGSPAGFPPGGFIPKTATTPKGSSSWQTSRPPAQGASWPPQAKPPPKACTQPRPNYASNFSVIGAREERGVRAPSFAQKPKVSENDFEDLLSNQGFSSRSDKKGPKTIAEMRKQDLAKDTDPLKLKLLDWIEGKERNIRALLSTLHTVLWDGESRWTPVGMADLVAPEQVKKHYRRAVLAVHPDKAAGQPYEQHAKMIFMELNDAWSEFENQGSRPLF
Chain of F-actin-capping protein subunit beta (Homo sapiens) (P47756 whole entry): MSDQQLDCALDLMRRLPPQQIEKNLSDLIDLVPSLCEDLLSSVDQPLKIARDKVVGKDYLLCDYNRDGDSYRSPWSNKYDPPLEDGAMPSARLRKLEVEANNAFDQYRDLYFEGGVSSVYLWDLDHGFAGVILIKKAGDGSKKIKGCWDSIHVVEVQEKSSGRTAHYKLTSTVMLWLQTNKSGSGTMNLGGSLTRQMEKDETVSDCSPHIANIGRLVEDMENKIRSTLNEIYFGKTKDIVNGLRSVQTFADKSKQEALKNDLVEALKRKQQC
Chain of Ribosomal protein S6 kinase alpha-3 (Homo sapiens) (P51812 whole entry): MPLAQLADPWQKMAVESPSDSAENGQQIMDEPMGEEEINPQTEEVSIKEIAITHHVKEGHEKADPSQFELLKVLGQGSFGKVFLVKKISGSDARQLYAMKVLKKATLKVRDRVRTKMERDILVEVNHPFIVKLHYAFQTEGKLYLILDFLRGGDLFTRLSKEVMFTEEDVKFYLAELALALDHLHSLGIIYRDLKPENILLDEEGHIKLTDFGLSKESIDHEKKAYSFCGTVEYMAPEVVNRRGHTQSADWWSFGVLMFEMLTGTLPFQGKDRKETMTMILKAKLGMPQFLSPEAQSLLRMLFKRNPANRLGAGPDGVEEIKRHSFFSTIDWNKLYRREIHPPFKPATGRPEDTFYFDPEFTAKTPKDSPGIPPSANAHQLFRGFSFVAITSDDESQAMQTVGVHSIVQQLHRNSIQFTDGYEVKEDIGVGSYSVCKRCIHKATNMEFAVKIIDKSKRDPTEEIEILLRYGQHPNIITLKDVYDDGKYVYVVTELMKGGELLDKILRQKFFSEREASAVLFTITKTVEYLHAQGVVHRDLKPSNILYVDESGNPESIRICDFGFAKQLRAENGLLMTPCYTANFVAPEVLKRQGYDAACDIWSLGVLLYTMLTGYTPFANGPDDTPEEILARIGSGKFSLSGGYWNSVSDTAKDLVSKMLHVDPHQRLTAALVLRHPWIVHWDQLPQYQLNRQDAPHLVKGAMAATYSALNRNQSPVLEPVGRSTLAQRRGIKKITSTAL

As for `C=CC(=O)Nc1ccccc1Nc1nc(Nc2ccc(N3CCN(CCOCCOCCOCCNC(=O)CCCC[C@@H]4SC[C@@H]5NC(=O)N[C@@H]54)CC3)cc2)ncc1Cl`, the outcome in assay [1], in [2], in assay [3], in assay [4], in assay [5] and in assay [6] was Active. The result in assay [7], in assay [8], in assay [9], in assay [10], in assay [11] and in assay [12] was Active. The result in assay [13], in assay [14], in [15], in assay [16] and in [17] was Active.
The term inhibition denotes the drop in the measured response relative to a control, in per cent. As for `C=CC(=O)Nc1ccccc1Nc1nc(Nc2ccc(N3CCN(C)CC3)cc2)ncc1Cl`, the inhibition in assay [18] was -10%.
For the compound `COc1cc(O)c2c(c1)/C=C/C[C@H](O)[C@H](O)C(=O)/C=C\C[C@H](C)OC2=O`, in [19], the Activity turned out to be 1.4%.

The values above are taken from ChEMBL document CHEMBL4118021, “Studies of TAK1-centered polypharmacology with novel covalent TAK1 inhibitors” (Bioorg Med Chem, 2017).
